Reference: ChEMBL document CHEMBL1821664, “Sulfonamides as a new scaffold for hypoxia inducible factor pathway inhibitors” (Bioorg Med Chem Lett, 2011)
Active and inactive are the calls of the source. The rule behind the calls is not given here.

Assays:
[1] = biological target: T1, Hypoxia inducible factors; HIF-1-alpha, HIF-2-alpha (Homo sapiens, UniProt Q16665+Q99814); assay: Inhibition of hypoxia-induced HIF1 activation in human LN229 cells expressing HRE-AP reporter gene at 5 uM preincubated for 1 hr under normoxia condition followed by 24 hrs incubation under hypoxia condition by HRE-luciferase reporter assay relative to control; values are per cent of control
[2] = biological target: T1, Hypoxia inducible factors; HIF-1-alpha, HIF-2-alpha; assay: Inhibition of hypoxia-induced HIF1 activation in human LN229 cells expressing HRE-AP reporter gene at 10 uM preincubated for 1 hr under normoxia condition followed by 24 hrs incubation under hypoxia condition by HRE-luciferase reporter assay relative to control; values are per cent of control
[3] = biological target: T1, Hypoxia inducible factors; HIF-1-alpha, HIF-2-alpha; assay: Inhibition of hypoxia-induced HIF1 activation in human LN229 cells expressing HRE-AP reporter gene at 2.5 uM preincubated for 1 hr under normoxia condition followed by 24 hrs incubation under hypoxia condition by HRE-luciferase reporter assay relative to control; values are per cent of control
[4] = biological target: T1, Hypoxia inducible factors; HIF-1-alpha, HIF-2-alpha; assay: Inhibition of hypoxia-induced HIF1 activation in human LN229 cells expressing HRE-AP reporter gene assessed as HRE remaining activity at 10 uM preincubated for 1 hr under normoxia condition followed by 24 hrs incubation under hypoxia condition by alkaline phosphatase reporter assay relative to control; format: cell-based
How it was run: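 LN229-HRE-AP cells pre-treated 1 h with compound or vehicle (1% DMSO), then 24 h in 1% O2 hypoxia incubator; cells lysed and alkaline phosphatase activity measured. Hits were compounds reducing hypoxic AP induction >50%; single assay.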

[5] = biological target: T1, Hypoxia inducible factors; HIF-1-alpha, HIF-2-alpha; assay: Inhibition of hypoxia-induced HIF1 activation in human LN229 cells expressing VEGF reporter gene assessed as VEGF expression at 10 uM after 24 hrs incubation under hypoxia condition by luciferase reporter assay; format: cell-based
How it was run: (§1)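 LN229 cells stably carrying a VEGF promoter-luciferase construct, pre-treated 1 h in normoxia with compound at 10 µM final, then 24 h in normoxia or hypoxia; luciferase measured in cell extracts; triplicate means ± SD.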

[6] = biological target: T1, Hypoxia inducible factors; HIF-1-alpha, HIF-2-alpha; assay: Inhibition of hypoxia-induced HIF1 activation in human LN229 cells expressing HRE-AP reporter gene preincubated for 1 hr under normoxia condition followed by 24 hrs incubation under hypoxia condition by HRE-luciferase reporter assay; format: cell-based
How it was run: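 HRE-luciferase dose-response: cells pre-treated 1 h, then 24 h hypoxia; luciferase measured in cell extracts; each compound run 5–21 times on separate days, in triplicate. IC50 obtained from a four-parameter logistic fit using a nonlinear mixed-effects model.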

[7] = biological target: T1, Hypoxia inducible factors; HIF-1-alpha, HIF-2-alpha; assay: Inhibition of hypoxia-induced HIF1 activation in human LN229 cells expressing VEGF reporter gene assessed as VEGF expression at 10 uM preincubated for 1 hr under normoxia condition followed by 24 hrs incubation under hypoxia condition by luciferase reporter assay; format: cell-based
How it was run: as §1

Compound | residual activity [1] [%] | residual activity [2] [%] | residual activity [3] [%] | Activity [4] [%] | further results
CC1(C)C=Cc2cc(CN(C3CCCCC3)S(=O)(=O)c3cccc4ccccc34)ccc2O1 | 37 | 37 | 68 | – | –
CC1(C)C=Cc2cc(C(O)c3cn(CCOc4ccc5ccc(=O)oc5c4)nn3)ccc2O1 (configuration not stated) | – | – | – | 117 | –
COc1c(CN(c2ccccc2)S(=O)(=O)c2ccc(C)cc2)ccc2c1OC(C)(C)C=C2 | – | – | – | 58.4 | –
CC(C)CN(Cc1ccc2c(c1)C=CC(C)(C)O2)S(=O)(=O)c1ccc(Br)cc1OC(F)(F)F | 57 | 24 | 49 | – | –
COc1c(CN(Cc2ccccc2)C(=O)c2cccs2)ccc2c1OC(C)(C)C=C2 | – | – | – | 67.5 | –
CC1(C)C=Cc2cc(C(O)n3cc(-c4ccccc4)nn3)ccc2O1 (configuration not stated) | – | – | – | 106 | –
COc1c(C(C)n2cnc3cc(Cl)ccc32)ccc2c1C=CC(C)(C)O2 (configuration not stated) | – | – | – | 55.7 | –
COc1ccc(S(=O)(=O)N(Cc2ccc3c(c2OC)OC(C)(C)C=C3)c2ccccc2)cc1OC | – | – | – | 48.6 | –
CC1(C)C=Cc2cc(CN(C3CCCCC3)S(=O)(=O)c3cc(Cl)ccc3Cl)ccc2O1 | 60 | 24 | 54 | – | –
CC(C)N(Cc1ccc2c(c1)C=CC(C)(C)O2)S(=O)(=O)c1cc(Cl)ccc1Cl | – | – | – | 41.9 | –
COc1ccc(S(=O)(=O)N(Cc2ccc3c(c2)C=CC(C)(C)O3)C(C)C)cc1OC | – | – | – | 64.7 | –
CCOC(OCC)c1ccc2c(c1OC)OC(C)(C)C=C2 | – | – | – | 105 | –
COc1c(C(C(C)C)n2cnc3ncccc32)ccc2c1C=CC(C)(C)O2 (configuration not stated) | – | – | – | 88.8 | –
COc1c(CN(C(=O)c2ccc(Br)cc2)c2ccccc2)ccc2c1OC(C)(C)C=C2 | – | – | – | 63.2 | –
CC1(C)C=Cc2cc(C(O)c3cn(CCNc4ccc([N+](=O)[O-])c5nonc45)nn3)ccc2O1 (configuration not stated) | – | – | – | 116 | –
C=Cc1ccc2c(c1)C=CC(C)(C)O2 | – | – | – | 98.2 | –
COc1c(CN(C(C)=O)c2ccccc2)ccc2c1OC(C)(C)C=C2 | – | – | – | 108 | –
CC(=O)N(Cc1ccc2c(c1)C=CC(C)(C)O2)C(C)C | – | – | – | 105 | –
COc1cc(OC)cc(S(=O)(=O)N(Cc2ccc3c(c2)C=CC(C)(C)O3)CC(C)C)c1 | – | – | – | – | inhibition [5]: inactive; IC50 [6]: 1.011 µM; inhibition [7]: Active
COc1ccc(Cl)cc1S(=O)(=O)N(Cc1ccc2c(c1)C=CC(C)(C)O2)CC(C)C | 90 | 73 | 81 | – | –
COc1ccc(S(=O)(=O)N(Cc2ccccc2)Cc2ccc3c(c2)C=CC(C)(C)O3)cc1OC | 26 | 15 | 54 | – | –
CC1(C)C=Cc2cc(CN(c3ccccc3)S(=O)(=O)c3cccc4ccccc34)ccc2O1 | 75 | 29 | 55 | – | –
CC1(C)C=Cc2cc(C(O)c3cn(C(C)(C)C)nn3)ccc2O1 (configuration not stated) | – | – | – | 90.7 | –

Compound | residual activity [1] [%] | residual activity [2] [%] | residual activity [3] [%] | Activity [4] [%] | further results
COc1ccc(S(=O)(=O)N(Cc2ccccc2)Cc2ccc3c(c2OC)OC(C)(C)C=C3)cc1OC | – | – | – | 68.5 | –
COc1ccc(Cl)cc1S(=O)(=O)N(Cc1ccc2c(c1)C=CC(C)(C)O2)c1ccccc1 | 56 | 28 | 61 | – | –
CC1(C)C=Cc2cc(CN(C(=O)c3cccs3)c3ccccc3)ccc2O1 | – | – | – | 79.1 | –
CC(c1ccc2c(c1)C=CC(C)(C)O2)n1cnc2ncccc21 (configuration not stated) | – | – | – | 76.9 | –
COc1c(CN(c2ccccc2)S(=O)(=O)c2cc(Cl)ccc2Cl)ccc2c1OC(C)(C)C=C2 | – | – | – | 51.5 | –
CC1(C)C=Cc2cc(CN(C3CCCCC3)S(=O)(=O)c3ccc(Oc4c(Cl)cccc4[N+](=O)[O-])cc3)ccc2O1 | 49 | 49 | 73 | – | –
Cc1ccc(S(=O)(=O)N(Cc2ccc3c(c2)C=CC(C)(C)O3)C(C)C)cc1 | – | – | – | 55 | –
COc1c(C(C)n2cnc3ncccc32)ccc2c1C=CC(C)(C)O2 (configuration not stated) | – | – | – | 95.7 | –
CC1(C)C=Cc2cc(CN(C3CCCCC3)S(=O)(=O)c3ccc(Br)cc3OC(F)(F)F)ccc2O1 | 75 | 61 | 79 | – | –
CC1(C)C=Cc2cc(CN(Cc3ccccc3)S(=O)(=O)c3ccc([N+](=O)[O-])cc3)ccc2O1 | 35 | 27 | 47 | – | –
CC(c1ccc2c(c1)C=CC(C)(C)O2)n1ccnc1 (configuration not stated) | – | – | – | 86.6 | –
CC1(C)C=Cc2cc(C(O)c3cn(C45CC6CC(CC(C6)C4)C5)nn3)ccc2O1 (configuration not stated) | – | – | – | 101 | –
COc1ccc(Cl)cc1S(=O)(=O)N(Cc1ccccc1)Cc1ccc2c(c1)C=CC(C)(C)O2 | 78 | 50 | 66 | – | –
CC1(C)C=Cc2cc(CN(c3ccccc3)S(=O)(=O)c3cc(Cl)ccc3Cl)ccc2O1 | 51 | 35 | 62 | 54.2 | –
CC(C)CN(Cc1ccc2c(c1)C=CC(C)(C)O2)S(=O)(=O)c1ccc(Oc2c(Cl)cccc2[N+](=O)[O-])cc1 | 23 | 24 | 34 | – | –
COc1ccc(S(=O)(=O)N(Cc2ccccc2)Cc2ccc3c(c2)C=CC(C)(C)O3)c(OC)c1 | 54 | 20 | 60 | – | –
CC(C)N(Cc1ccc2c(c1)C=CC(C)(C)O2)C(=O)c1cccs1 | – | – | – | 46.2 | –
CC1(C)C=Cc2cc(C(c3ccccc3)n3ccnc3)ccc2O1 (configuration not stated) | – | – | – | 88.9 | –
CC1(C)C=Cc2cc(C(c3ccccc3)n3cnc4ncccc43)ccc2O1 (configuration not stated) | – | – | – | 83.5 | –
CCN(CC)C(=O)OCn1cc(C(O)c2ccc3c(c2)C=CC(C)(C)O3)nn1 (configuration not stated) | – | – | – | 97.7 | –
COc1c(C(C)n2ccnc2)ccc2c1C=CC(C)(C)O2 (configuration not stated) | – | – | – | 104 | –
CC1(C)C=Cc2cc(CN(c3ccccc3)S(=O)(=O)c3ccc([N+](=O)[O-])cc3)ccc2O1 | 66 | 50 | 78 | – | –
COc1c(/C=N/O)ccc2c1OC(C)(C)C=C2 | – | – | – | 89.4 | –

Compound | residual activity [1] [%] | residual activity [2] [%] | residual activity [3] [%] | Activity [4] [%] | further results
CC(C)N(Cc1ccc2c(c1)C=CC(C)(C)O2)S(=O)(=O)c1ccc([N+](=O)[O-])cc1 | – | – | – | 43.2 | –
CC1(C)C=Cc2cc(CN(c3ccccc3)S(=O)(=O)c3ccc(Oc4c(Cl)cccc4[N+](=O)[O-])cc3)ccc2O1 | 21 | 27 | 40 | – | –
COc1c(CN(Cc2ccccc2)S(=O)(=O)c2ccc([N+](=O)[O-])cc2)ccc2c1OC(C)(C)C=C2 | – | – | – | 62.2 | –
CC(O)c1ccc2c(c1)C=CC(C)(C)O2 (configuration not stated) | – | – | – | 94.9 | –
CC1(C)C=Cc2cc(CN(C3CCCCC3)S(=O)(=O)c3ccc([N+](=O)[O-])cc3)ccc2O1 | 53 | 33 | 68 | – | –
CC1(C)C=Cc2cc(CN(C(=O)c3ccc(Br)cc3)c3ccccc3)ccc2O1 | – | – | – | 57.6 | –
COc1ccc(S(=O)(=O)N(Cc2ccc3c(c2)C=CC(C)(C)O3)C2CCCCC2)cc1OC | 17 | 4 | 44 | – | –
CC1(C)C=Cc2cc(C(c3ccccc3)n3cnc4cc(Cl)ccc43)ccc2O1 (configuration not stated) | – | – | – | 87.9 | –
COc1c(CN(c2ccccc2)S(=O)(=O)c2ccc([N+](=O)[O-])cc2)ccc2c1OC(C)(C)C=C2 | – | – | – | 72.4 | –
COc1c(CN(Cc2ccccc2)C(C)=O)ccc2c1OC(C)(C)C=C2 | – | – | – | 93.1 | –
CC1(C)C=Cc2cc(/C=N/O)ccc2O1 | – | – | – | 91.4 | –
CC(C)N(Cc1ccc2c(c1)C=CC(C)(C)O2)C(=O)c1ccc(Br)cc1 | – | – | – | 63.9 | –
COc1c(CN(Cc2ccccc2)S(=O)(=O)c2cc(Cl)ccc2Cl)ccc2c1OC(C)(C)C=C2 | – | – | – | 35 | –
COc1c(CN(C(=O)c2cccs2)c2ccccc2)ccc2c1OC(C)(C)C=C2 | – | – | – | 61.8 | –
CC1(C)C=Cc2cc(C(O)c3cn(Cc4ccccc4)nn3)ccc2O1 (configuration not stated) | – | – | – | 88.8 | –
CC1(C)C=Cc2cc(CN(Cc3ccccc3)S(=O)(=O)c3ccc(Oc4c(Cl)cccc4[N+](=O)[O-])cc3)ccc2O1 | 51 | 27 | 54 | – | –
CC1(C)C=Cc2cc(CN(c3ccccc3)S(=O)(=O)c3ccc(Br)cc3OC(F)(F)F)ccc2O1 | 56 | 35 | 53 | – | –
CC(=O)N(Cc1ccc2c(c1)C=CC(C)(C)O2)c1ccccc1 | – | – | – | 91.5 | –
COc1c(CN(Cc2ccccc2)S(=O)(=O)c2ccc(C)cc2)ccc2c1OC(C)(C)C=C2 | – | – | – | 40.4 | –
COc1c(C(C(C)C)n2ccnc2)ccc2c1C=CC(C)(C)O2 (configuration not stated) | – | – | – | 135 | –
COc1ccc(S(=O)(=O)N(Cc2ccc3c(c2)C=CC(C)(C)O3)c2ccccc2)c(OC)c1 | 61 | 31 | 76 | – | –
